Results: BindingDB's records for doi:10.1016/s0960-894x(01)00689-8 (Niddk, 2001)

Columns and labels:
[1] = biological target: Delta-type opioid receptor (Rattus norvegicus, UniProt P33533); experiment: Binding affinity for delta opioid receptor by displacing [3H]DADL was determined
Summary of the method: (§1)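 Radioligand displacement binding at opioid receptors, with Ki values derived. Each receptor used its own radioligand: mu was [3H]DAMGO, delta was [3H]DADL and kappa was [3H]U69593.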

[2] = biological target: Kappa-type opioid receptor (Cavia porcellus, UniProt P41144); experiment: Binding affinity for kappa opioid receptor by displacing [3H]U-69593 was determined; summary of the method: as §1
[3] = biological target: Mu-type opioid receptor (Rattus norvegicus, UniProt P33535); experiment: Binding affinity for mu opioid receptor by displacing [3H]-DAMGO was determined; summary of the method: as §1
[4] = Binding affinity for gamma-S binding assay
[5] = Binding affinity for gamma-S binding assay; Inactive

Sequence of Delta-type opioid receptor (P33533 whole entry): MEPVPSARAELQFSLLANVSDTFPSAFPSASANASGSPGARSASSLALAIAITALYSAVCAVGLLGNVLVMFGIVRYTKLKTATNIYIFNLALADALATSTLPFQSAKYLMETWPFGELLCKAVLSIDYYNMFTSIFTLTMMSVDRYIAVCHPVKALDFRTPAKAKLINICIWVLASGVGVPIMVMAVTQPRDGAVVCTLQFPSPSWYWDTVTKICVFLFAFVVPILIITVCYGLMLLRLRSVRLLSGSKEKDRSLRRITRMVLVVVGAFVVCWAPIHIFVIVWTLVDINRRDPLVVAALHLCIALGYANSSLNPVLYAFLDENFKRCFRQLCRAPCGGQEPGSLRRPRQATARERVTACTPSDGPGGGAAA
Sequence of Mu-type opioid receptor (P33535 whole entry): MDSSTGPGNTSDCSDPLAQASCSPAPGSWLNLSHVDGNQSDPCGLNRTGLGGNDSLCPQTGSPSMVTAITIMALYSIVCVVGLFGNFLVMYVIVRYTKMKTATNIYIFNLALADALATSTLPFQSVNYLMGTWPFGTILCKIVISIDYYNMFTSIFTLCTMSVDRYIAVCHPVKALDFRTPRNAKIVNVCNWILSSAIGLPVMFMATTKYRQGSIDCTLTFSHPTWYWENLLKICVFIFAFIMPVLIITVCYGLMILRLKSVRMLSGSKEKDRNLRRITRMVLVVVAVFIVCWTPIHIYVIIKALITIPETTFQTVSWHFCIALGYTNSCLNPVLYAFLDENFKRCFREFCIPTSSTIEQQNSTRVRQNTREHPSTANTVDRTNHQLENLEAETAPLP
Sequence of Kappa-type opioid receptor (P41144 whole entry): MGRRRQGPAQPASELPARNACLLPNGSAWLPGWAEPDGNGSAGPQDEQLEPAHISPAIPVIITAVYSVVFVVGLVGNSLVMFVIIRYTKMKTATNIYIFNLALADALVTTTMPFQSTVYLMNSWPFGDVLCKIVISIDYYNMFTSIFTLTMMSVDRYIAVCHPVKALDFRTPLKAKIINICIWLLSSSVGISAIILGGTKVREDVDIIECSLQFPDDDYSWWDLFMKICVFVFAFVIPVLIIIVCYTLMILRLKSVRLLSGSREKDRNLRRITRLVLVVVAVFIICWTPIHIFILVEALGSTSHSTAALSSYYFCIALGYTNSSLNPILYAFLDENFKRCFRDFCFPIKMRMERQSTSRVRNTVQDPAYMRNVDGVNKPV

| SMILES | Ki [1] [nM] | Ki [2] [nM] | Ki [3] [nM] | Ki [4] [nM] | Ki [5] [nM] |
| --- | --- | --- | --- | --- | --- |
| C/C=C/C(=O)N1CCC23c4c5ccc(O)c4O[C@H]2c2[nH]c4ccccc4c2[C@H](C)C3C1C5 (some centres not stated) | 2.3 | 120 | – | – | – |
| C[C@H]1c2c([nH]c3ccccc23)[C@@H]2Oc3c(O)ccc4c3C23CCN(CC2CC2)C(C4)C13 (some centres not stated) | 2.3 | 36 | 66 | – | – |
| CN1CC[C@]23c4c5ccc(O)c4O[C@H]2c2[nH]c4ccccc4c2C[C@H]3[C@H]1C5 | 2.4 | – | – | 15 | – |
| CCCC[C@H]1c2c([nH]c3ccccc23)[C@@H]2Oc3c(OC)ccc4c3C23CCN(C)C(C4)C13 (some centres not stated) [Indole Derivative] | 370 | – | > 4300 | – | > 750 |
| COc1ccc2c3c1O[C@H]1c4[nH]c5ccccc5c4CC4C(C2)N(C)CCC341 (some centres not stated) [Indole Derivative] | 95 | – | > 5000 | 290 | – |
| COc1ccc2c3c1O[C@H]1c4[nH]c5ccccc5c4[C@H](C)C4C(C2)N(C)CCC341 (some centres not stated) [Indole Derivative] | 27 | – | > 4800 | 330 | – |
| C[C@H]1c2c([nH]c3ccccc23)[C@@H]2Oc3c(O)ccc4c3C23CCN(C)C(C4)C13 (some centres not stated) [Indole Derivative] | 0.7 | – | 240 | 49 | – |
| CCCC[C@H]1c2c([nH]c3ccccc23)[C@@H]2Oc3c(O)ccc4c3C23CCN(C)C(C4)C13 (some centres not stated) [Indole Derivative] | 22 | – | 1100 | 46 | – |
